In brackets after ≈: the same amount, converted by molar mass. Activity calls are given as the source filed them. The calls are words filed in the database; no cut-off is given here.
Assays:
Human alphaherpesvirus 1 [1] = assay: In vitro anti viral activity tested against HSV-1(Schooler) virus on Rabbit kidney cell cultures.; type: functional; details: Human alphaherpesvirus 1, kidney; read-out: ED50 (the source's name)
Outline: (§1)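 Confluent primary rabbit kidney monolayers were preincubated with serial drug dilutions in EMEM with 2% fetal calf serum and neomycin. They were then challenged with about 10 TCID50 of HSV-1 Schooler or HSV-2 Curtis and incubated at 37 °C. Cytopathology was scored on day 5. ED50 is the concentration preventing cytopathology in half of the infected cultures.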

Human alphaherpesvirus 2 [2] = assay: In vitro anti viral activity tested against HSV-2(Curtis) virus on Rabbit kidney cell cultures.; type: functional; details: Human alphaherpesvirus 2, kidney; read-out: ED50 (the source's name); outline: as §1
[3] = test system: DNA polymerase (Homo sapiens); assay: Evaluated for DNA polymerase inhibition activity against HeLa cells.
Human alphaherpesvirus 1 [4] = assay: Efficacy was evaluated against Systemic HSV-1 infection in mice at a daily dose of 12.5 mg/kg administered subcutaneously; Tested mice 10; type: organism-based; design: dose 12.5 mg/kg, route subcutaneous; details: mouse, in vivo, sc
Outline: (§2)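 ICR/Ha mice (10–20 g, mixed sex) were infected intraperitoneally with 50–100 LD50 of HSV-1 Schooler. Subcutaneous dosing of 0.1 mL twice daily for 4 days started immediately after infection. Groups were of about 10 mice. Survival was recorded daily for 15 days and reported as survivors/total and mean survival time (95% CI). Transformed survival times were compared with placebo-treated infected mice (p < 0.05).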

Human alphaherpesvirus 1 [5] = assay: Efficacy was evaluated against Systemic HSV-1 infection in mice at a daily dose of 3.1 mg/kg administered subcutaneously; Tested mice 10; type: ADME, organism-based; design: dose 3.1 mg/kg, route subcutaneous; details: mouse, in vivo, sc; outline: as §2
Human alphaherpesvirus 2 [6] = assay: In vitro anti viral activity tested against HSV-2(Curtis) virus on Rabbit kidney cell cultures; 25-50; type: functional; details: Human alphaherpesvirus 2, kidney; read-out: ED50 (the source's name); outline: as §1
Human alphaherpesvirus 1 [7] = assay: Efficacy was evaluated against Systemic HSV-1 infection in mice at a daily dose of 0.8 mg/kg administered subcutaneously; type: ADME, organism-based; design: dose 0.8 mg/kg, route subcutaneous; details: mouse, in vivo, sc; outline: as §2
Human alphaherpesvirus 1 [8] = assay: Evaluated for DNA polymerase inhibition activity against herpes simplex virus-1 (HSV-1); type: functional
Outline: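 Step II mixture supplied the phosphorylated test material. Step I: compound with HSV-1 thymidine kinase, 4 h, 37 °C. Step II: then HSV-1-infected HeLa crude extract plus GMP kinase, overnight, 30 °C. A 20 μL sample went to a 1 h, 37 °C DNA polymerase assay at pH 8 with activated salmon sperm DNA, 0.05 mM each dNTP ([³H]dTTP) and infected HeLa extract. (NH₄)₂SO₄ 0.1 M was present for the viral enzyme and omitted for the cellular polymerases. Read-out: TCA-precipitable radioactivity.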

Human alphaherpesvirus 1 [9] = assay: Efficacy was evaluated against Systemic HSV-1 infection in mice at a daily dose of 0.8 mg/kg administered subcutaneously; Tested mice 10; type: organism-based; design: dose 0.8 mg/kg, route subcutaneous; details: mouse, in vivo, sc; outline: as §2
Human alphaherpesvirus 1 [10] = assay: Efficacy was evaluated against Systemic HSV-1 infection in mice at a daily dose of 3.1 mg/kg administered subcutaneously; type: ADME, organism-based; design: dose 3.1 mg/kg, route subcutaneous; details: mouse, in vivo, sc; outline: as §2
Human alphaherpesvirus 1 [11] = assay: Efficacy was evaluated against Systemic HSV-1 infection in mice at a daily dose of 12.5 mg/kg administered subcutaneously; type: ADME, organism-based; design: dose 12.5 mg/kg, route subcutaneous; details: mouse, in vivo, sc; outline: as §2
Human betaherpesvirus 5 = assay: In vitro anti viral activity tested against HCMV(AD169) virus on MRC-5 cell monolayers; NA=Not active at 25 ug/mL; type: functional, organism-based; details: MRC5
Outline: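 MRC-5 monolayers were infected with HCMV AD169 for 1 h at 37 °C. Compound diluted in maintenance medium was then added and incubation continued for 7 days at 37 °C. Monolayers were stained and plaques counted. ED50 is the concentration reducing plaque number by 50%.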

| Structure (SMILES) | EC50 (Human alphaherpesvirus 1 [1]) | EC50 (Human alphaherpesvirus 2 [2]) | Inhibition [3] | Survivors (Human alphaherpesvirus 1 [4]) | Survivors (Human alphaherpesvirus 1 [5]) | EC50 (Human alphaherpesvirus 2 [6]) | Average survival (Human alphaherpesvirus 1 [7]) | Inhibition (Human alphaherpesvirus 1 [8]) | Survivors (Human alphaherpesvirus 1 [9]) | Average survival (Human alphaherpesvirus 1 [10]) | Average survival (Human alphaherpesvirus 1 [11]) | ED50 (Human betaherpesvirus 5) |
| --- | --- | --- | --- | --- | --- | --- | --- | --- | --- | --- | --- | --- |
| Nc1nc(O)c2ncn(COCC(O)CO)c2n1 (stereo not drawn) | 3 µg/mL (≈ 11.8 µM) | 6 µg/mL (≈ 23.5 µM) | – | – | – | – | – | – | – | – | – | – |
| Nc1nc(O)c2ncn(COCC(O)CO)c2n1 (single isomer, unassigned; form 1) [listing 1 of 2 here] | 25 µg/mL (≈ 97.9 µM) | – | 0% | 1 | 1 | 25 µg/mL (≈ 97.9 µM) | 6.3 days | 7% | 0 | 6.5 days | 7.5 days | – |
| Nc1nc(O)c2ncn(COCC(O)CO)c2n1 (single isomer, unassigned; form 1) [listing 2 of 2 here] | – | – | – | – | – | – | – | – | – | – | – | inactive |

From ChEMBL document CHEMBL1123083, “Synthesis and antiherpetic activity of (S)-, (R)-, and (+/-)-9-[(2,3-dihydroxy-1-propoxy)methyl]guanine, linear isomers of 2'-nor-2'-deoxyguanosine” (J Med Chem, 1985)
